Most compounds without a hit are left out; they make up all but 1.3% or so of the library.
LYPLA2 inh = LYPLA2 inhibitors, primary screen, counter-screen for PME1 inhibitor project, biochemical, fluorescence polarization, FP-Rh probe ABPP | 320,000 compounds, 0.38% hits | Acyl-protein thioesterase 2 (Homo sapiens), O95372 | inhibition, % at 5.9 µM | recombinant LYPLA2;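 active = inhibition above the screen-wide mean plus 3 SD, limit set per campaign, cut at about 26% in these data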;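 note: 0% = LYPLA2 with DMSO and 100% = wells lacking LYPLA2 enzyme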
Target sequence (O95372 whole entry, looked up): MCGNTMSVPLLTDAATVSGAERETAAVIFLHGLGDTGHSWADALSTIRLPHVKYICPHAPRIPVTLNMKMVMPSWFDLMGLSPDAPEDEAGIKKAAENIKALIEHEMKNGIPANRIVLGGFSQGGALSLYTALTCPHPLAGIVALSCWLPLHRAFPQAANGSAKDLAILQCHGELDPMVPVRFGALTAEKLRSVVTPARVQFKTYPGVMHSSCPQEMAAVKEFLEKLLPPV
LYPLA1 inh = LYPLA1 inhibitors, primary screen, counter-screen for PME1 inhibitor project, biochemical, fluorescence polarization, FP-Rh probe ABPP; recombinant LYPLA1; inhibition, % at 5.9 µM; 320,000 compounds, 0.16% hits; AID 2174, 2009;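 active = inhibition above the mean of all tested compounds plus 3 SD, set per campaign, cut at about 14% in these data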;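 note: inhibitors block serine hydrolase probe labeling of LYPLA1 so polarization falls; 0% = enzyme with DMSO and 100% = wells lacking LYPLA1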
Target sequence (O75608 whole entry, looked up): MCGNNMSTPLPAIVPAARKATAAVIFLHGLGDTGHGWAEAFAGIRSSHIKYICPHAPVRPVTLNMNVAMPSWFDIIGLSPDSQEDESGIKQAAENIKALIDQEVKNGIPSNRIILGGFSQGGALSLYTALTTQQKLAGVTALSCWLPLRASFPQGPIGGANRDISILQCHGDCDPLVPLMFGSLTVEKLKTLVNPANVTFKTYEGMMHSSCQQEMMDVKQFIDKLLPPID
Fam108B counter = mouse Fam108B serine hydrolase inhibitors, primary screen, counter-screen for RBBP9 inhibitor project, biochemical, fluorescence polarization; AID 1947, 2009; recombinant Fam108B, FP-Rh probe fluorescence polarization; 300,000 compounds, 0.33% hits; inhibition, % at 9.51 µM;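 active = inhibition above the screen mean inhibition plus 3 SD, computed separately per campaign, cut at about 18% in these data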;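 note: inhibitors lower polarization as less probe binds the enzyme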
RBBP9 inh = human RBBP9 inhibitors, primary screen, biochemical, fluorescence polarization, FP-Rh probe, HTS; recombinant RBBP9; inhibition, % at 7.94 µM; 220,000 compounds, 0.2% hits; AID 1515, 2009;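 active = inhibition above the campaign mean of all tested compounds plus 3 SD, cut at about 14% in these data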;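 note: plate controls were DMSO wells with RBBP9 for no effect and wells lacking RBBP9 protein for full effect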
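System: RBBP9 protein / Buffer or medium: Tris/NaCl buffer pH 8.0 with 0.1% Pluronic / Probe or stimulus: Serine-hydrolase probe FP-Rh, 375 nM pre-mixing / Dosing: 7.94 µM single dose, 0.794% DMSO / Times: enzyme-compound preincubation 30 min, then probe labeling 45 min, 25 °C / Technique: fluorescence polarization (mP), excitation 525 nm, emission 598 nm / Replication: singlicate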
PAD4 inh = human PAD4 inhibitors, primary screen, biochemical, fluorescence polarization, 1536-well format | AID 485272, 2010 | recombinant PAD4, RCA probe fluorescence polarization | 330,000 compounds, 0.41% hits | Protein-arginine deiminase type-4 (Homo sapiens), Q9UM07 | inhibition, % at 6.36 µM;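 active = percent inhibition above a cutoff equal to the mean of all tested compounds plus 3 SD, cut at about 15% in these data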;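 note: 0% = PAD4 with RCA probe and DMSO and 100% = probe without PAD4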
PME-1 inh = PME-1 inhibitors via competitive probe labeling, primary screen, biochemical, fluorescence polarization, FP-Rh probe, HTS; 320,000 compounds, 0.53% hits; recombinant PME-1; AID 2130, 2009; Protein phosphatase methylesterase 1 (Homo sapiens), Q9Y570; inhibition, % at 5.9 µM;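 active = inhibition above the campaign mean of all compounds plus 3 SD, cut at about 26% in these data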;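 note: competitive labeling of PME-1 active site by serine hydrolase directed probe; 0% = PME-1 with DMSO and 100% = wells lacking PME-1 enzyme; inhibitors block probe labeling so polarization falls and inhibition rises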
RBBP9 inh conf = human RBBP9 inhibitors, retest, confirmation, biochemical, fluorescence polarization, FP-Rh probe, triplicate | shares compounds with RBBP9 inh | 410 compounds, 36% hits | inhibition, % at 7.94 µM | recombinant RBBP9;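 active = inhibition above the hit cutoff derived for the primary screen, cut at about 15% in these data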;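 note: 0% = RBBP9 with DMSO and 100% = wells lacking RBBP9 protein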
Fam108b confirm = mouse Fam108b serine hydrolase inhibitors, confirmation, counter-screen for RBBP9 inhibitor project, biochemical, fluorescence polarization, triplicate; shares compounds with Fam108B counter; 930 compounds, 44% hits; inhibition, % at 9.51 µM; recombinant Fam108b, FP-Rh probe fluorescence polarization;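 active = inhibition above a limit from the primary screen, the mean over all compounds plus 3 SD, cut at about 19% in these data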;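 note: 0% = median of active Fam108b wells and 100% = catalytically dead S170A mutant; inhibitors free the probe so polarization falls as inhibition rises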
LYPLA2 conf = LYPLA2 inhibitors, retest, confirmation, counter-screen for PME1 inhibitor project, biochemical, fluorescence polarization, FP-Rh probe ABPP; shares compounds with LYPLA2 inh; recombinant LYPLA2; inhibition, % at 5.9 µM; 1,100 compounds, 72% hits;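 active = mean inhibition across replicates above the hit cutoff set in the primary screen, cut at about 26% in these data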;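 note: blocked labeling of the enzyme by serine hydrolase FP-Rh probe lowers polarization; 0% = enzyme with DMSO and 100% = wells lacking LYPLA2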
* marks the source's active call; other numbers are inactive results; x = no result shown.

SMILES	LYPLA2 inh	LYPLA1 inh	Fam108B counter	RBBP9 inh	PAD4 inh	PME-1 inh	RBBP9 inh conf	Fam108b confirm	others
COc1ccc(C(=O)O/N=C(\C)c2nccs2)cc1	30*	10	4	19*	0	7	39*	x	LYPLA2 conf=29*
Cc1nc2sc(C(N)=O)c(N)c2c2c1CCCC2	2	0	2	-2	-1	-2	x	x
O=C(O)c1ccc(N/N=C/c2ccc(-c3cccc(Cl)c3)o2)cc1	8	8	17	-6	-3	24	x	x
N/C(=N\NS(=O)(=O)c1ccc(Cl)cc1)c1ccccn1	-7	1	-2	x	3	6	x	x
CN(C)c1ccc(NC(=O)Nc2csc3ccccc23)cc1	-7	-16	19*	19*	-1	19	58*	27*
O=C(COC(=O)/C=C/c1ccco1)Nc1cc(S(=O)(=O)N2CCOCC2)ccc1Cl	x	x	x	x	-1	x	x	x
Oc1ccc(/C=N/Nc2ccnc3cc(Cl)ccc23)cc1O	10	-14	55*	25*	-4	42*	97*	34*
CCc1cc(/C(Cc2ccc3ccccc3n2)=N\O)c(O)cc1O	17	8	25*	46*	-6	34*	50*	30*
O=C(COC(=O)c1ccc(Cl)nc1)NC1CCCc2ccccc21 (configuration not stated)	x	x	x	x	1	x	x	x
O=C(N/N=C/c1ccncc1)c1cc2c(ccc3ccccc32)o1	-8	-16	-9	-14	-2	-28	x	x
O=C(Nc1cccc(Cl)c1)Nc1sccc1-c1nc2ccccc2s1	-30	-22	27*	15*	-21	3	19*	20*
Oc1ccc(Nc2nc3ccccc3nc2Nc2ccc(O)cc2)cc1	-20	-13	45*	21*	-7	33*	37*	15
COc1ccc(-c2nn(-c3ccccc3)cc2/C=C2/SC(=S)N(CCC(=O)O)C2=O)cc1	5	6	0	x	0	3	x	x
COc1cc(OC)c2cc(C(=O)N/N=C/c3cccc(OC)c3O)[nH]c2c1	2	-5	22*	16*	0	44*	32*	22*
CC(C)Sc1nc2ccccc2n2cnnc12	7	9	-2	x	-5	-4	x	x
COc1ccc(-c2cc(-c3c(O)c(OC)c4occc4c3OC)[nH]n2)cc1OC	1	-9	23*	15*	-8	31*	53*	1
Nc1[nH]n(-c2ccccc2)c(=O)c1N=Nc1ccc2ncsc2c1	11	6	20*	19*	-5	36*	34*	8
COc1ccc(NC(=O)c2ccc(S(=O)(=O)N3CCCC3)cc2)cc1OC	2	1	x	x	1	-4	x	x
